Reference: ChEMBL document CHEMBL1134569, “Synthesis and in vitro and in vivo antimalarial activity of new 4-anilinoquinolines” (J Med Chem, 2001)

Legend:
[1] = Cytotoxicity upon MRC-5 cells (diploid embryonic lung cell line) at 12.5 uM; assay type: cell-based, MRC5; settings: human
Summary of the method: (§1)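 MRC-5 human diploid embryonic lung cells seeded at 5000/well, washed after 24 h, then given 2-fold drug dilutions in RPMI + 5% FCS (final DMSO below 0.5%). Incubated at 37 °C, 5% CO₂, for 7 days. MTT read-out at 540 nm, scored as percent absorbance reduction versus untreated controls.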

[2] = Cytotoxicity upon MPMs (mouse peritoneal macrophages) at 6.3 uM conc.; Toxic
Summary of the method: (§2)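 Mouse peritoneal macrophages harvested 48 h after potato-starch stimulation and seeded at 30000 cells/well. After 24 h, washed and exposed to 2-fold drug dilutions in RPMI + 5% FCS (final DMSO below 0.5%) at 37 °C, 5% CO₂, for 7 days. Toxicity scored microscopically as toxic or not versus untreated controls.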

Plasmodium falciparum [3] = assay: Inhibitory activity against chloroquine-resistant Plasmodium falciparum FcB1R; assay type: functional, organism-based; settings: Plasmodium falciparum
[4] = Cytotoxicity upon MRC-5 cells (diploid embryonic lung cell line) at 3.1 uM; assay type: cell-based, MRC5; settings: human; summary of the method: as §1
[5] = Cytotoxicity upon MRC-5 cells (diploid embryonic lung cell line) at 6.3 uM; assay type: cell-based, MRC5; settings: human; summary of the method: as §1
[6] = Cytotoxicity upon MPMs (mouse peritoneal macrophages) at 12.5 uM conc.; Toxic; summary of the method: as §2
[7] = Cytotoxicity upon MPMs (mouse peritoneal macrophages) at 2 uM conc.; Toxic; summary of the method: as §2
[8] = Cytotoxicity upon MPMs (mouse peritoneal macrophages) at 8 uM; summary of the method: as §2
[9] = Cytotoxicity upon MRC-5 cells (diploid embryonic lung cell line) at 32 uM; assay type: cell-based, MRC5; settings: human; summary of the method: as §1
[10] = Cytotoxicity upon MRC-5 cells (diploid embryonic lung cell line) at 8 uM; assay type: cell-based, MRC5; settings: human; summary of the method: as §1
[11] = Cytotoxicity upon MPMs (mouse peritoneal macrophages) at 32 uM; summary of the method: as §2
[12] = Cytotoxicity upon MRC-5 cells (diploid embryonic lung cell line) at 1 uM; assay type: cell-based, MRC5; settings: human; summary of the method: as §1
Mus musculus = assay: Antimalarial activity on Plasmodium berghei in mice (Mus musculus) dosed at 40 mg/kg at day 4; assay type: functional
Summary of the method: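 Female Swiss CD-1 mice (4 weeks, 20-25 g), three per group, infected ip with about 10⁷ P. berghei ANKA 65 parasitized erythrocytes from an infected donor. Dosed orally at 40 mg/kg in 100% DMSO at infection, then ip for the following 4 days. Parasitaemia reduction and mean survival time compared with three DMSO-dosed infected controls.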

[13] = Cytotoxicity upon MPMs (mouse peritoneal macrophages) at 2 uM; summary of the method: as §2
[14] = Cytotoxicity upon MPMs (mouse peritoneal macrophages) at 8 uM conc.;NT=No Toxicity; summary of the method: as §2
Plasmodium falciparum [15] = assay: Inhibitory activity against chloroquine-sensitive Plasmodium falciparum THAI
Plasmodium falciparum [16] = assay: Inhibitory activity against chloroquine-resistant Plasmodium falciparum K1; assay type: functional, organism-based
[17] = Cytotoxicity upon MRC-5 cells (diploid embryonic lung cell line) at 12.5 uM concentration; assay type: cell-based, MRC5; settings: human; summary of the method: as §1
[18] = Cytotoxicity upon MRC-5 cells (diploid embryonic lung cell line) at 6.3 uM concentration; assay type: cell-based, MRC5; settings: human; summary of the method: as §1
[19] = Cytotoxicity upon MPMs (mouse peritoneal macrophages) at 3.1 uM concentration; NT= No toxicity.; summary of the method: as §2
[20] = Cytotoxicity upon MRC-5 cells (diploid embryonic lung cell line) at 8 uM concentration; assay type: cell-based, MRC5; settings: human; summary of the method: as §1
[21] = Cytotoxicity upon MRC-5 cells (diploid embryonic lung cell line) at 3.1 uM concentration; assay type: cell-based, MRC5; settings: human; summary of the method: as §1
[22] = Cytotoxicity upon MRC-5 cells (diploid embryonic lung cell line) at 32 uM concentration; assay type: cell-based, MRC5; settings: human; summary of the method: as §1
[23] = Cytotoxicity upon MPMs (mouse peritoneal macrophages) at 2 uM concentration; NT=No toxicity; summary of the method: as §2
[24] = Cytotoxicity upon MRC-5 cells (diploid embryonic lung cell line) at 25 uM concentration; assay type: cell-based, MRC5; settings: human; summary of the method: as §1
[25] = Cytotoxicity upon MPMs (mouse peritoneal macrophages) at 6.3 uM concentration; Toxic Compound; summary of the method: as §2
[26] = Cytotoxicity upon MPMs (mouse peritoneal macrophages) at 12.5 uM concentration; Toxic Compound; summary of the method: as §2
[27] = Cytotoxicity upon MRC-5 cells (diploid embryonic lung cell line) at 1 uM concentration; assay type: cell-based, MRC5; settings: human; summary of the method: as §1
[28] = Cytotoxicity upon MPMs (mouse peritoneal macrophages) at 32 uM concentration; Toxic Compound.; summary of the method: as §2
[29] = Cytotoxicity upon MPMs (mouse peritoneal macrophages) at 2 uM concentration; No toxicity; summary of the method: as §2
[30] = Cytotoxicity upon MPMs (mouse peritoneal macrophages) at 12.5 uM concentration; No toxicity; summary of the method: as §2
[31] = Cytotoxicity upon MPMs (mouse peritoneal macrophages) at 32 uM concentration; No toxicity; summary of the method: as §2
[32] = Cytotoxicity upon MPMs (mouse peritoneal macrophages) at 8 uM concentration; No toxicity; summary of the method: as §2
[33] = Cytotoxicity upon MPMs (mouse peritoneal macrophages) at 6.3 uM concentration; No toxicity; summary of the method: as §2
[34] = Cytotoxicity upon MRC-5 cells (diploid embryonic lung cell line) at 1.6 uM concentration; assay type: cell-based, MRC5; settings: human; summary of the method: as §1
[35] = Cytotoxicity upon MPMs (mouse peritoneal macrophages) at 3.1 uM concentration; No toxicity; summary of the method: as §2
[36] = Cytotoxicity upon MRC-5 cells (diploid embryonic lung cell line) at 1.6 uM conc.; assay type: cell-based, MRC5; settings: human; summary of the method: as §1
[37] = Cytotoxicity upon MRC-5 cells (diploid embryonic lung cell line) at 25 uM conc.; assay type: cell-based, MRC5; settings: human; summary of the method: as §1

## CC1CCN(CC(=O)Nc2cc(CO)cc(Nc3ccnc4cc(Cl)ccc34)c2)CC1
[1]
  cytotoxicity at 12.5 µM: 100%
[2]
  Cytotoxicity: Toxic
Plasmodium falciparum [3]
  IC50: 77.7 nM
[4]
  cytotoxicity at 3.1 µM: 0%
[5]
  cytotoxicity at 6.3 µM: 0%
[6]
  Cytotoxicity: Toxic

## O=C(CN1CCCCC1)Nc1cc(CNCc2ccc(Cl)cc2)cc(Nc2ccnc3cc(Cl)ccc23)c1
[7]
  Cytotoxicity: Toxic
[8]
  Cytotoxicity: Cytotoxicity upon MPMs at 32 uM
Plasmodium falciparum [3]
  IC50: 4.6 nM
[9]
  cytotoxicity at 32 µM: 100%
[10]
  cytotoxicity at 8 µM: 100%
[11]
  Cytotoxicity: Cytotoxicity upon MPMs at 32 uM
[12]
  cytotoxicity at 1 µM: 100%

## O=C(CN1CCCCC1)Nc1cc(CN2CCOCC2)cc(Nc2ccnc3cc(Cl)ccc23)c1
Mus musculus
  Reduction in parasitemia: 100%
Plasmodium falciparum [3]
  IC50: 9.5 nM
[13]
  NT: Cytotoxicity upon MPMs at 2 uM
[14]
  NT: Cytotoxicity upon MPMs at 2 uM
Plasmodium falciparum [15]
  IC50: 12.8 nM
[9]
  cytotoxicity at 32 µM: 100%
Plasmodium falciparum [16]
  IC50: 12.4 nM
[10]
  cytotoxicity at 8 µM: 0%
[11]
  Cytotoxicity: Cytotoxicity upon MPMs at 32 uM
[12]
  cytotoxicity at 1 µM: 0%

## O=Cc1cc(NC(=O)CN2CCCCC2)cc(Nc2ccnc3cc(Cl)ccc23)c1
Plasmodium falciparum [3]
  IC50: 282 nM
[13]
  NT: Cytotoxicity upon MPMs at 2 uM
[14]
  NT: Cytotoxicity upon MPMs at 2 uM
[9]
  cytotoxicity at 32 µM: 0%
[10]
  cytotoxicity at 8 µM: 0%
[12]
  cytotoxicity at 1 µM: 0%

## CCN(CC)Cc1cc(Nc2ccnc3cc(Cl)ccc23)ccc1O.Cl
[17]
  cytotoxicity at 12.5 µM: 0%
[18]
  cytotoxicity at 6.3 µM: 0%
[19]
  NT: No toxicity
[20]
  cytotoxicity at 8 µM: 0%
[21]
  cytotoxicity at 3.1 µM: 0%
[22]
  cytotoxicity at 32 µM: 91%
[23]
  NT: No toxicity
[24]
  cytotoxicity at 25 µM: 91%
Plasmodium falciparum [3]
  IC50: 7.4 nM
Plasmodium falciparum [15]
  IC50: 7.3 nM
[25]
  Cytotoxicity: Toxic
Plasmodium falciparum [16]
  IC50: 14.5 nM
[26]
  Cytotoxicity: Toxic
[27]
  cytotoxicity at 1 µM: 0%
[28]
  Cytotoxicity: Toxic

## CCN(CC)CCCC(C)Nc1ccnc2cc(Cl)ccc12 (centres undefined) [CHLOROQUINE]
[17]
  cytotoxicity at 12.5 µM: 0%
[18]
  cytotoxicity at 6.3 µM: 0%
[29]
  NA: Not Active
[20]
  cytotoxicity at 8 µM: 0%
[21]
  cytotoxicity at 3.1 µM: 0%
[22]
  cytotoxicity at 32 µM: 0%
[24]
  cytotoxicity at 25 µM: 0%
[30]
  NA: Not Active
[31]
  NA: Not Active
[32]
  NA: Not Active
[33]
  NA: Not Active
[34]
  cytotoxicity at 1.6 µM: 0%
[27]
  cytotoxicity at 1 µM: 0%
[35]
  NA: Not Active

## CN(C)CCNCc1cc(NC(=O)CN2CCCCC2)cc(Nc2ccnc3cc(Cl)ccc23)c1
Plasmodium falciparum [3]
  IC50: 15.5 nM
[13]
  NT: Cytotoxicity upon MPMs at 2 uM
[14]
  NT: Cytotoxicity upon MPMs at 2 uM
[9]
  cytotoxicity at 32 µM: 100%
[10]
  cytotoxicity at 8 µM: 15%
[11]
  Cytotoxicity: Cytotoxicity upon MPMs at 32 uM
[12]
  cytotoxicity at 1 µM: 0%

## COc1ccc(CNCc2cc(NC(=O)CN3CCCCC3)cc(Nc3ccnc4cc(Cl)ccc34)c2)cc1
[7]
  Cytotoxicity: Toxic
[8]
  Cytotoxicity: Cytotoxicity upon MPMs at 32 uM
Plasmodium falciparum [3]
  IC50: 4.4 nM
[9]
  cytotoxicity at 32 µM: 100%
[10]
  cytotoxicity at 8 µM: 100%
[11]
  Cytotoxicity: Cytotoxicity upon MPMs at 32 uM
[12]
  cytotoxicity at 1 µM: 100%

## O=C(CN1CCCCC1)Nc1cc(COC(=O)CCCCCCCN2CCCCC2)cc(Nc2ccnc3cc(Cl)ccc23)c1
[2]
  Cytotoxicity: Toxic
Plasmodium falciparum [3]
  IC50: 165 nM
[13]
  NT: Cytotoxicity upon MPMs at 2 uM
[36]
  cytotoxicity at 1.6 µM: 0%
[5]
  cytotoxicity at 6.3 µM: 84%
[6]
  Cytotoxicity: Toxic
[37]
  cytotoxicity at 25 µM: 83%
